The source made the active and inactive calls. The rule behind the calls is not given here.
What was measured:
RXF 393 = assay: Cytotoxicity against human RXF393 cells assessed as cell growth at 5 uM by SRB assay; format: functional; conditions: read-out: Activity
SN12C = assay: Cytotoxicity against human SN12C cells assessed as cell growth at 5 uM by SRB assay; format: functional; conditions: read-out: Activity
BT-549 [1] = assay: Cytotoxicity against human BT549 cells assessed as cell growth at 0.5 uM by SRB assay; format: functional; conditions: read-out: Activity
PC-3 [2] = assay: Cytotoxicity against human PC3 cells assessed as cell growth at 0.005 uM by SRB assay; format: functional; conditions: read-out: Activity
HCT-116 = assay: Cytotoxicity against human HCT116 cells assessed as cell growth at 50 uM by SRB assay; format: functional; conditions: read-out: Activity
In short: (§1)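 Measured in the NCI-60 human tumour cell line panel using five-dose testing. Growth was recorded at each dose for each cell line, and a GI50 was derived for each line.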

SK-MEL-28 = assay: Cytotoxicity against human SK-MEL-28 cells assessed as cell growth at 0.5 uM by SRB assay; format: functional; conditions: read-out: Activity
UACC-62 = assay: Cytotoxicity against human UACC62 cells assessed as cell growth at 0.5 uM by SRB assay; format: functional; conditions: read-out: Activity
HOP-92 = assay: Cytotoxicity against human HOP92 cells by SRB assay; format: functional; in short: as §1
LOX IMVI = assay: Cytotoxicity against human LOXIMVI cells assessed as cell growth at 0.5 uM by SRB assay; format: functional; conditions: read-out: Activity
NCI-H322M [3] = assay: Cytotoxicity against human NCI-H322M cells by SRB assay; format: functional
In short: (§2)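 NCI-60 panel screen; 5-dose testing giving GI50 per cell line, plus a single 10 µM one-dose test. Method details not given beyond the NCI screen.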

KM12 [4] = assay: Cytotoxicity against human KM12 cells assessed as cell growth at 0.05 uM by SRB assay; format: functional; conditions: read-out: Activity
A498 = assay: Cytotoxicity against human A498 cells assessed as cell growth at 0.5 uM by SRB assay; format: functional; conditions: read-out: Activity
IGROV-1 [5] = assay: Cytotoxicity against human IGROV1 cells assessed as cell growth at 0.5 uM by SRB assay; format: functional; conditions: read-out: Activity; in short: as §1
HCC 2998 = assay: Cytotoxicity against human HCC2998 cells assessed as cell growth at 5 uM by SRB assay; format: functional; conditions: read-out: Activity; in short: as §1
SK-MEL-2 = assay: Cytotoxicity against human SK-MEL-2 cells assessed as cell growth at 0.5 uM by SRB assay; format: functional; conditions: read-out: Activity
786-0 = assay: Cytotoxicity against human 786-0 cells assessed as cell growth at 0.05 uM by SRB assay; format: functional; conditions: read-out: Activity
NCI-H460 = assay: Cytotoxicity against human NCI-H460 cells assessed as cell growth at 0.05 uM by SRB assay; format: functional; conditions: read-out: Activity
MDA-MB-231 = assay: Cytotoxicity against human MDA-MB-231/ATCC cells assessed as cell growth at 0.05 uM by SRB assay; format: functional; conditions: read-out: Activity
IGROV-1 [6] = assay: Cytotoxicity against human IGROV1 cells assessed as cell growth at 0.05 uM by SRB assay; format: functional; conditions: read-out: Activity; in short: as §1
PC-3 [7] = assay: Cytotoxicity against human PC3 cells by SRB assay; format: functional; in short: as §2
RPMI-8226 = assay: Cytotoxicity against human RPMI8226 cells assessed as cell growth at 0.5 uM by SRB assay; format: functional; conditions: read-out: Activity
M14 = assay: Cytotoxicity against human M14 cells assessed as cell growth at 50 uM by SRB assay; format: functional; conditions: read-out: Activity
SF-268 [8] = assay: Cytotoxicity against human SF268 cells assessed as cell growth at 0.005 uM by SRB assay; format: functional; conditions: read-out: Activity
HCT-15 = assay: Cytotoxicity against human HCT15 cells assessed as cell growth at 0.005 uM by SRB assay; format: functional; conditions: read-out: Activity; in short: as §1
OVCAR-5 [9] = assay: Cytotoxicity against human OVCAR5 cells assessed as cell growth at 5 uM by SRB assay; format: functional; conditions: read-out: Activity
SR = assay: Cytotoxicity against human SR cells assessed as cell growth at 0.5 uM by SRB assay; format: functional; conditions: read-out: Activity
DU-145 = assay: Cytotoxicity against human DU145 cells assessed as cell growth at 0.05 uM by SRB assay; format: functional; conditions: read-out: Activity; in short: as §1
COLO 205 [10] = assay: Cytotoxicity against human COLO205 cells assessed as cell growth at 50 uM by SRB assay; format: functional; conditions: read-out: Activity
K562 = assay: Induction of DNA double strand breaks in human K562 cells assessed as increase in gamma-H2AX level at 25 uM after 4 hrs by chemiluminescence analysis; format: functional, cell-based
In short: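 K562 cells (3.4 × 10^5/mL) exposed 4 h at 37 °C to 25 µM drug or DMSO. Lysed in Tris pH 6.7/SDS buffer; 50 µg protein on 14% SDS-PAGE, PVDF blot. Rabbit anti-γH2AX (1:1000, overnight), GAPDH loading control, HRP secondary. Chemiluminescence imaged by CCD.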

BT-549 [11] = assay: Cytotoxicity against human BT549 cells assessed as cell growth at 0.05 uM by SRB assay; format: functional; conditions: read-out: Activity
SK-MEL-5 = assay: Cytotoxicity against human SK-MEL-5 cells assessed as cell growth at 0.05 uM by SRB assay; format: functional; conditions: read-out: Activity
A549 = assay: Cytotoxicity against human A549/ATCC cells assessed as cell growth at 50 uM by SRB assay; format: functional; conditions: read-out: Activity
NCI-H322M [12] = assay: Cytotoxicity against human NCI-H322M cells assessed as cell growth at 0.5 uM by SRB assay; format: functional; conditions: read-out: Activity
T47D = assay: Cytotoxicity against human T47D cells assessed as cell growth at 5 uM by SRB assay; format: functional; conditions: read-out: Activity
SF-268 [13] = assay: Cytotoxicity against human SF268 cells assessed as cell growth at 5 uM by SRB assay; format: functional; conditions: read-out: Activity
OVCAR-8 = assay: Cytotoxicity against human OVCAR8 cells assessed as cell growth at 0.05 uM by SRB assay; format: functional; conditions: read-out: Activity
SF-539 = assay: Cytotoxicity against human SF539 cells assessed as cell growth at 0.005 uM by SRB assay; format: functional; conditions: read-out: Activity
OVCAR-5 [14] = assay: Cytotoxicity against human OVCAR5 cells assessed as cell growth at 50 uM by SRB assay; format: functional; conditions: read-out: Activity
HL-60(TB) = assay: Cytotoxicity against human HL-60(TB) cells assessed as cell growth at 0.005 uM by SRB assay; format: functional; conditions: read-out: Activity; in short: as §1
KM12 [15] = assay: Cytotoxicity against human KM12 cells assessed as cell growth at 0.005 uM by SRB assay; format: functional; conditions: read-out: Activity
COLO 205 [16] = assay: Cytotoxicity against human COLO205 cells assessed as cell growth at 0.5 uM by SRB assay; format: functional; conditions: read-out: Activity
SF-295 = assay: Cytotoxicity against human SF295 cells assessed as cell growth at 0.005 uM by SRB assay; format: functional; conditions: read-out: Activity
UO-31 = assay: Cytotoxicity against human UO31 cells assessed as cell growth at 0.005 uM by SRB assay; format: functional; conditions: read-out: Activity
[17] = read-out: LC50 (the source's name)
[18] = read-out: pLC50 (the source's name) (converted)

COc1cc([C@@H]2c3cc4c(cc3[C@@H](NC(=O)CN3CCN(CCCCCCCCCCN5CCN(CC(=O)N[C@@H]6c7cc8c(cc7[C@@H](c7cc(OC)c(O)c(OC)c7)[C@H]7C(=O)OC[C@@H]76)OCO8)CC5)CC3)[C@H]3COC(=O)[C@H]23)OCO4)cc(OC)c1O
growth at 5 µM (RXF 393): -34% | growth at 5 µM (SN12C): 3% | growth at 0.5 µM (BT-549 [1]): 58% | growth at 0.005 µM (PC-3 [2]): 99% | growth at 50 µM (HCT-116): -51% | growth at 0.5 µM (SK-MEL-28): 138% | growth at 0.5 µM (UACC-62): 81% | GI50 (HOP-92; read-out: GI50): 140 nM | CC50 (HOP-92; [17]): > 50000 nM | TGI (HOP-92; read-out: TGI): 2580 nM | GI50 (HOP-92; read-out: pGI50 (converted)): 141 nM | CC50 (HOP-92; [18]): > 50100 nM | TGI (HOP-92; read-out: pTGI (converted)): 2570 nM | growth at 0.5 µM (LOX IMVI): 21% | GI50 (NCI-H322M [3]; read-out: GI50): 387 nM | CC50 (NCI-H322M [3]; [17]): > 50000 nM | TGI (NCI-H322M [3]; read-out: TGI): 1640 nM | GI50 (NCI-H322M [3]; read-out: pGI50 (converted)): 389 nM | CC50 (NCI-H322M [3]; [18]): > 50100 nM | TGI (NCI-H322M [3]; read-out: pTGI (converted)): 1620 nM | growth at 0.05 µM (KM12 [4]): 91% | growth at 0.5 µM (A498): 51% | growth at 0.5 µM (IGROV-1 [5]): 44% | growth at 5 µM (HCC 2998): 29% | growth at 0.5 µM (SK-MEL-2): 74% | growth at 0.05 µM (786-0): 89% | growth at 0.05 µM (NCI-H460): 90% | growth at 0.05 µM (MDA-MB-231): 92% | growth at 0.05 µM (IGROV-1 [6]): 83% | GI50 (PC-3 [7]; read-out: GI50): 903 nM | CC50 (PC-3 [7]; [17]): 47700 nM | TGI (PC-3 [7]; read-out: TGI): 8940 nM | GI50 (PC-3 [7]; read-out: pGI50 (converted)): 912 nM | CC50 (PC-3 [7]; [18]): 47900 nM | TGI (PC-3 [7]; read-out: pTGI (converted)): 8910 nM | growth at 0.5 µM (RPMI-8226): -2% | growth at 50 µM (M14): -49% | growth at 0.005 µM (SF-268 [8]): 97% | growth at 0.005 µM (HCT-15): 99% | growth at 5 µM (OVCAR-5 [9]): 5% | growth at 0.5 µM (SR): 33% | growth at 0.05 µM (DU-145): 77% | growth at 50 µM (COLO 205 [10]): -35% | Activity (K562): Active | growth at 0.05 µM (BT-549 [11]): 87% | growth at 0.05 µM (SK-MEL-5): 96% | growth at 50 µM (A549): -41% | growth at 0.5 µM (NCI-H322M [12]): 45% | growth at 5 µM (T47D): 16% | growth at 5 µM (SF-268 [13]): -34% | growth at 0.05 µM (OVCAR-8): 92% | growth at 0.005 µM (SF-539): 98% | growth at 50 µM (OVCAR-5 [14]): -88% | growth at 0.005 µM (HL-60(TB)): 96% | growth at 0.005 µM (KM12 [15]): 97% | growth at 0.5 µM (COLO 205 [16]): 72% | growth at 0.005 µM (SF-295): 92% | growth at 0.005 µM (UO-31): 86%

— ChEMBL document CHEMBL3588757, “Structure-based design, synthesis and biological testing of piperazine-linked bis-epipodophyllotoxin etoposide analogs” (Bioorg Med Chem, 2015)
